Reference: ChEMBL document CHEMBL1132144, “Synthesis of 9-O-substituted derivatives of 9-hydroxy-5, 6-dimethyl-6H-pyrido[4,3-b]carbazole-1-carboxylic acid (2-(dimethylamino)ethyl)amide and their 10- and 11-methyl analogues with improved antitumor activity” (J Med Chem, 1999)

These compounds were tested on Mus musculus (assay: Long-term survivors among 6 mice infected with P388 leukemia, scored on day 60 at 160 mg/kg dose). Conditions: not given.
Type: functional
Outline: (§1)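 B6D2F1 mice in groups of 6–7 were inoculated ip on day 0 with 10^6 P388 cells. Dihydrochloride salts were dissolved in water and given iv on day 1 or on days 1, 5 and 9. Doses ranged from a low nontoxic dose to a toxic one. Long-term survivors were counted at day 60.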

SMILES	LTS
Cc1c2ccnc(C(=O)NCCN(C)C)c2cc2c3cc(OC(=O)N4CCN(C)CC4)ccc3n(C)c12	0
Cc1c2ccnc(C(=O)NCCN(C)C)c2cc2c3cc(OS(C)(=O)=O)ccc3n(C)c12	0
Cc1c2ccnc(C(=O)NCCN(C)C)c2cc2c3cc(OP(=O)(O)O)ccc3n(C)c12	1
Cc1c2ccnc(C(=O)NCCN(C)C)c2cc2c3cc(OC(=O)N4CCOCC4)ccc3n(C)c12	0

Each compound was assayed on Mus musculus (assay: Percent median survival time of mice injected with B16 melanoma, at a intraperitoneal compound dose of 20 mg/kg). Conditions: not given.

SMILES	T/C
Cc1c2ccnc(C(=O)NCCN(C)C)c2cc2c3cc(OC(=O)N4CCN(C)CC4)ccc3n(C)c12	159%
Cc1c2ccnc(C(=O)NCCN(C)C)c2cc2c3cc(OS(C)(=O)=O)ccc3n(C)c12	142%
Cc1c2ccnc(C(=O)NCCN(C)C)c2cc2c3cc(OC(=O)N4CCOCC4)ccc3n(C)c12	139%

These compounds were tested on Mus musculus (assay: Long-term survivors among 6 mice infected with P388 leukemia, scored on day 60 at 40 mg/kg dose). Conditions: not given.
Type: functional
Outline: as §1

SMILES	LTS
Cc1c2ccnc(C(=O)NCCN(C)C)c2cc2c3cc(OS(C)(=O)=O)ccc3n(C)c12	0
Cc1c2ccnc(C(=O)NCCN(C)C)c2cc2c3cc(OP(=O)(O)O)ccc3n(C)c12	1
COc1ccc2c(c1)c1cc3c(C(=O)NCCN(C)C)nccc3c(C)c1n2C	0

Organism: Mus musculus
Test: Long-term survivors among 14 mice infected with B16 melanoma, scored on day 90 at optimal dose on days 1-9
Conditions: not given

SMILES	LTS
Cc1c2ccnc(C(=O)NCCN(C)C)c2cc2c3cc(OC(=O)CCCCCC(=O)O)ccc3n(C)c12	1

The compounds below were run on Mus musculus (assay: Long-term survivors among 14 mice infected with P388 leukemia, scored on day 60 at 40 mg/kg dose on day 1). Conditions: not given.
Type: functional
Outline: as §1

SMILES	LTS
CCCCCCCCCCCCCC(=O)Oc1ccc2c(c1)c1cc3c(C(=O)NCCN(C)C)nccc3c(C)c1n2C	0

What follows are compounds tested on L1210 (assay: Inhibition of murine L1210 leukemia cell proliferation measured by the MTT assay). Conditions: Mus musculus.
Type: functional, cell-based
Outline: (§2)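 Murine L1210 leukemia and B16 melanoma cells were grown in RPMI 1640 with 10% fetal calf serum, 2 mM L-glutamine, penicillin/streptomycin and 10 mM HEPES (pH 7.4). Cells were exposed to nine serial drug dilutions in triplicate for about four doubling times (L1210 48 h, B16 96 h), then read by microculture tetrazolium (MTT) assay. IC50 is the concentration halving optical density versus untreated controls, averaged over ≥2 independent experiments.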

SMILES	IC50
Cc1c2ccnc(C(=O)NCCN(C)C)c2cc2c3cc(OC(=O)N4CCN(C)CC4)ccc3n(C)c12	1300 nM
Cc1c2ccnc(C(=O)NCCN(C)C)c2cc2c3cc(OS(C)(=O)=O)ccc3n(C)c12	868 nM
Cc1c2ccnc(C(=O)NCCN(C)C)c2cc2c3cc(OP(=O)(O)O)ccc3n(C)c12	50.5 nM
COC(=O)CCCC(=O)Oc1ccc2c(c1)c1cc3c(C(=O)NCCN(C)C)nccc3c(C)c1n2C	5.4 nM
Cc1c2ccnc(C(=O)NCCN(C)C)c2cc2c3cc(OC(=O)N4CCOCC4)ccc3n(C)c12	646 nM
CCCCCCCCCCCCCC(=O)Oc1ccc2c(c1)c1cc3c(C(=O)NCCN(C)C)nccc3c(C)c1n2C	215 nM
Cc1c2ccnc(C(=O)NCCN(C)C)c2cc2c3cc(OC(=O)CCCCCC(=O)O)ccc3n(C)c12	3.7 nM
COc1ccc2c(c1)c1cc3c(C(=O)NCCN(C)C)nccc3c(C)c1n2C	551 nM

Organism: Mus musculus
Test: Long-term survivors among 14 mice infected with B16 melanoma, scored on day 90 at optimal dose on days 1-9
Conditions: not given
Remark: another data set of the same source

SMILES	LTS
CCCCCCCCCCCCCC(=O)Oc1ccc2c(c1)c1cc3c(C(=O)NCCN(C)C)nccc3c(C)c1n2C	1

The compounds below were run on Mus musculus (assay: Percent median survival time of mice intraperitoneally injected with P388 leukemia was determined from tested at 40 mg/kg at day1 dose to that of control). Conditions: route intraperitoneal.
Type: functional
Outline: (§3)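 P388 leukemia in B6D2F1 mice (groups of 6–7), 10^6 cells inoculated ip on day 0. Dihydrochloride salts were dissolved in water and given iv on day 1 or on days 1, 5, 9. Three doses were tested, then five if active. %T/C = median survival treated/control × 100, reported at the optimal dose (no toxic death, weight loss <20%), from one or two representative experiments.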

SMILES	T/C
COc1ccc2c(c1)c1cc3c(C(=O)NCCN(C)C)nccc3c(C)c1n2C	94%

What follows are compounds tested on Mus musculus (assay: Long-term survivors among 7 mice infected with P388 leukemia, scored on day 60 at 20 mg/kg dose on day 1). Conditions: not given.
Type: functional
Outline: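 B6D2F1 mice in groups of 6–7 received 10^6 P388 cells ip on day 0. Dihydrochloride salts dissolved in water were injected iv on day 1 or on days 1, 5 and 9, at three doses and then five. Read-outs were % T/C (median survival treated/control × 100) and long-term survivors on day 60, both at the optimal dose (no toxic death, weight loss <20%).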

SMILES	LTS
COC(=O)CCCC(=O)Oc1ccc2c(c1)c1cc3c(C(=O)NCCN(C)C)nccc3c(C)c1n2C	0

Each compound was assayed on Mus musculus (assay: Percent median survival time of mice intraperitoneally injected with P388 leukemia was determined from tested at 20 mg/kg at day1,5,9 dose to that of control). Conditions: route intravenous.
Type: functional
Outline: as §3

SMILES	T/C
COc1ccc2c(c1)c1cc3c(C(=O)NCCN(C)C)nccc3c(C)c1n2C	96%

What follows are compounds tested on Mus musculus (assay: Long-term survivors among 7 mice infected with P388 leukemia, scored on day 90 at 10 mg/kg dose). Conditions: not given.
Type: functional

SMILES	LTS
Cc1c2ccnc(C(=O)NCCN(C)C)c2cc2c3cc(OP(=O)(O)O)ccc3n(C)c12	0
COc1ccc2c(c1)c1cc3c(C(=O)NCCN(C)C)nccc3c(C)c1n2C	0

These compounds were tested on Mus musculus (assay: Percent median survival time of mice injected with B16 melanoma, at a intraperitoneal compound dose of 5 mg/kg). Conditions: not given.

SMILES	T/C
COC(=O)CCCC(=O)Oc1ccc2c(c1)c1cc3c(C(=O)NCCN(C)C)nccc3c(C)c1n2C	144%

These compounds were tested on Mus musculus (assay: Percent median survival time of mice intraperitoneally injected with P388 leukemia was determined from tested at 160 mg/kg at day1 dose to that of control). Conditions: not given.
Type: functional
Outline: as §3

SMILES	T/C
Cc1c2ccnc(C(=O)NCCN(C)C)c2cc2c3cc(OC(=O)N4CCN(C)CC4)ccc3n(C)c12	146%
Cc1c2ccnc(C(=O)NCCN(C)C)c2cc2c3cc(OS(C)(=O)=O)ccc3n(C)c12	96%
Cc1c2ccnc(C(=O)NCCN(C)C)c2cc2c3cc(OP(=O)(O)O)ccc3n(C)c12	239%
Cc1c2ccnc(C(=O)NCCN(C)C)c2cc2c3cc(OC(=O)N4CCOCC4)ccc3n(C)c12	149%

The compounds below were run on B16 (assay: Inhibition of murine B16 melanoma cell proliferation measured by the MTT assay). Conditions: Mus musculus.
Type: functional, cell-based
Outline: as §2

SMILES	IC50
Cc1c2ccnc(C(=O)NCCN(C)C)c2cc2c3cc(OC(=O)N4CCN(C)CC4)ccc3n(C)c12	2470 nM
Cc1c2ccnc(C(=O)NCCN(C)C)c2cc2c3cc(OS(C)(=O)=O)ccc3n(C)c12	782 nM
Cc1c2ccnc(C(=O)NCCN(C)C)c2cc2c3cc(OP(=O)(O)O)ccc3n(C)c12	4.1 nM
COC(=O)CCCC(=O)Oc1ccc2c(c1)c1cc3c(C(=O)NCCN(C)C)nccc3c(C)c1n2C	7.1 nM
Cc1c2ccnc(C(=O)NCCN(C)C)c2cc2c3cc(OC(=O)N4CCOCC4)ccc3n(C)c12	1770 nM
CCCCCCCCCCCCCC(=O)Oc1ccc2c(c1)c1cc3c(C(=O)NCCN(C)C)nccc3c(C)c1n2C	195 nM
Cc1c2ccnc(C(=O)NCCN(C)C)c2cc2c3cc(OC(=O)CCCCCC(=O)O)ccc3n(C)c12	3.2 nM
COc1ccc2c(c1)c1cc3c(C(=O)NCCN(C)C)nccc3c(C)c1n2C	334 nM

What follows are compounds tested on Mus musculus (assay: Percent median survival time of mice intraperitoneally injected with P388 leukemia was determined from tested at 40 mg/kg at day1,5,9 dose to that of control). Conditions: route intraperitoneal.
Type: functional
Outline: as §3

SMILES	T/C
Cc1c2ccnc(C(=O)NCCN(C)C)c2cc2c3cc(OS(C)(=O)=O)ccc3n(C)c12	106%
Cc1c2ccnc(C(=O)NCCN(C)C)c2cc2c3cc(OP(=O)(O)O)ccc3n(C)c12	405%

Each compound was assayed on Mus musculus (assay: Percent median survival time of mice injected with P388 leukemia, at a intravenous compound dose of 80 mg/kg). Conditions: not given.

SMILES	T/C
Cc1c2ccnc(C(=O)NCCN(C)C)c2cc2c3cc(OC(=O)CCCCCC(=O)O)ccc3n(C)c12	>600%

Each compound was assayed on Mus musculus (assay: Percent median survival time of mice intraperitoneally injected with P388 leukemia was determined from tested at 80 mg/kg at day1,5,9 dose to that of control). Conditions: route intraperitoneal.
Type: functional
Outline: as §3

SMILES	T/C
Cc1c2ccnc(C(=O)NCCN(C)C)c2cc2c3cc(OC(=O)N4CCN(C)CC4)ccc3n(C)c12	134%
Cc1c2ccnc(C(=O)NCCN(C)C)c2cc2c3cc(OC(=O)N4CCOCC4)ccc3n(C)c12	196%

These compounds were tested on Mus musculus (assay: Long-term survivors among 7 mice infected with B16 melanoma, scored on day 90 at 20 mg/kg dose on day 1). Conditions: not given.
Type: functional

SMILES	LTS
COC(=O)CCCC(=O)Oc1ccc2c(c1)c1cc3c(C(=O)NCCN(C)C)nccc3c(C)c1n2C	0

Each compound was assayed on Mus musculus (assay: Percent median survival time of mice injected with P388 leukemia, at a intravenous compound dose of 320 mg/kg). Conditions: not given.

SMILES	T/C
Cc1c2ccnc(C(=O)NCCN(C)C)c2cc2c3cc(OC(=O)CCCCCC(=O)O)ccc3n(C)c12	>600%

Each compound was assayed on Mus musculus (assay: Percent median survival time of mice injected with P388 leukemia, at a subcutaneous compound dose of 10 mg/kg). Conditions: not given.
Type: functional

SMILES	T/C
COC(=O)CCCC(=O)Oc1ccc2c(c1)c1cc3c(C(=O)NCCN(C)C)nccc3c(C)c1n2C	158%
CCCCCCCCCCCCCC(=O)Oc1ccc2c(c1)c1cc3c(C(=O)NCCN(C)C)nccc3c(C)c1n2C	153%

The compounds below were run on Mus musculus (assay: Long-term survivors among 6 mice infected with P388 leukemia, scored on day 90 at 20 mg/kg dose). Conditions: not given.
Type: functional

SMILES	LTS
Cc1c2ccnc(C(=O)NCCN(C)C)c2cc2c3cc(OS(C)(=O)=O)ccc3n(C)c12	0

What follows are compounds tested on Mus musculus (assay: Long-term survivors among 14 mice infected with P388 leukemia, scored on day 60 at 320 mg/kg dose on day 1). Conditions: not given.
Type: functional
Outline: as §1

SMILES	LTS
Cc1c2ccnc(C(=O)NCCN(C)C)c2cc2c3cc(OC(=O)CCCCCC(=O)O)ccc3n(C)c12	5

What follows are compounds tested on Mus musculus (assay: Long-term survivors among 6 mice infected with P388 leukemia, scored on day 60 at 80 mg/kg dose). Conditions: not given.
Type: functional
Outline: as §1

SMILES	LTS
Cc1c2ccnc(C(=O)NCCN(C)C)c2cc2c3cc(OC(=O)N4CCN(C)CC4)ccc3n(C)c12	0
Cc1c2ccnc(C(=O)NCCN(C)C)c2cc2c3cc(OC(=O)N4CCOCC4)ccc3n(C)c12	0

What follows are compounds tested on Mus musculus (assay: Percent median survival time of mice injected with B16 melanoma, at a intraperitoneal compound dose of 10 mg/kg). Conditions: not given.

SMILES	T/C
Cc1c2ccnc(C(=O)NCCN(C)C)c2cc2c3cc(OP(=O)(O)O)ccc3n(C)c12	171%
CCCCCCCCCCCCCC(=O)Oc1ccc2c(c1)c1cc3c(C(=O)NCCN(C)C)nccc3c(C)c1n2C	166%
Cc1c2ccnc(C(=O)NCCN(C)C)c2cc2c3cc(OC(=O)CCCCCC(=O)O)ccc3n(C)c12	246%
COc1ccc2c(c1)c1cc3c(C(=O)NCCN(C)C)nccc3c(C)c1n2C	126%

Each compound was assayed on Mus musculus (assay: Percent median survival time of mice injected with P388 leukemia, at a intravenous compound dose of 40 mg/kg). Conditions: not given.

SMILES	T/C
CCCCCCCCCCCCCC(=O)Oc1ccc2c(c1)c1cc3c(C(=O)NCCN(C)C)nccc3c(C)c1n2C	176%

These compounds were tested on Mus musculus (assay: Percent median survival time of mice injected with P388 leukemia, at a subcutaneous compound dose of 20 mg/kg). Conditions: not given.
Type: functional

SMILES	T/C
COC(=O)CCCC(=O)Oc1ccc2c(c1)c1cc3c(C(=O)NCCN(C)C)nccc3c(C)c1n2C	145%

What follows are compounds tested on Mus musculus (assay: Long-term survivors among 6 mice infected with P388 leukemia, scored on day 60 at 20 mg/kg dose). Conditions: not given.
Type: functional
Outline: as §1

SMILES	LTS
COc1ccc2c(c1)c1cc3c(C(=O)NCCN(C)C)nccc3c(C)c1n2C	0
